# Assay results as given in ChEMBL document CHEMBL1138753, “Synthesis and biological activity of analogues of the antimicrotubule agent N,beta,beta-trimethyl-L-phenylalanyl-N(1)-[(1S,2E)-3-carboxy-1-isopropylbut-2-enyl]- N(1),3-dimethyl-L-valinamide (HTI-286)” (J Med Chem, 2004).
# Experiments:
# [1] = Concentration required to inhibit tumor cell growth in KB-3-1 cells; assay type: functional, cell-based, Homo sapiens; settings: Homo sapiens, KB 3-1
# In short: (§1)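 Cytotoxicity was measured in paclitaxel-sensitive KB-3-1 cells and in KB-8-5 and KB-V1 cells, which express moderate and high P-glycoprotein respectively. Result is the average IC50 (nM) ± SEM; SEM is omitted where it is below 10% of the average.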
# Tubulin beta-1 chain [2] = molecular target: T1, Tubulin beta-1 chain (Homo sapiens, UniProt Q9H4B7); assay: Percent inhibition of tubulin polymerization at 0.3 uM concentration; assay type: functional
# KB [3] = assay: Concentration required to inhibit tumor cell growth in KB-8-5 cells; assay type: functional, cell-based, Homo sapiens; settings: Homo sapiens, KB; in short: as §1
# KB [4] = assay: Concentration required to inhibit tumor cell growth in KB-V1 cells; assay type: functional, cell-based; settings: Homo sapiens; in short: as §1
# Mus musculus = assay: Minimum effective dose was evaluated in lox melanoma human tumor graft model in athymic mice when administered intravenously; settings: iv, read-out: MED
# Tubulin beta-1 chain [5] = molecular target: T1, Tubulin beta-1 chain; assay: Binding affinity towards tubulin
# LOX IMVI = assay: Inhibitory concentration against Lox melanoma cells; assay type: functional, cell-based; settings: Homo sapiens
# In short: (§2)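 Cytotoxicity panel covered tumor lines differing in P-glycoprotein expression. Lox melanoma and KM20 have none; NCI-H1299, HCT-15 and S1 express it. Result is the average IC50 (nM) ± SEM.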
# NCI-H1299 = assay: Inhibitory concentration against NCI-H1299 cells was evaluated; assay type: functional, cell-based; settings: Homo sapiens; in short: as §2
# HCT-15 = assay: Inhibitory concentration against HCT-15 cells was evaluated; assay type: functional, cell-based; settings: Homo sapiens; in short: as §2
# T1 sequence (Q9H4B7 whole entry): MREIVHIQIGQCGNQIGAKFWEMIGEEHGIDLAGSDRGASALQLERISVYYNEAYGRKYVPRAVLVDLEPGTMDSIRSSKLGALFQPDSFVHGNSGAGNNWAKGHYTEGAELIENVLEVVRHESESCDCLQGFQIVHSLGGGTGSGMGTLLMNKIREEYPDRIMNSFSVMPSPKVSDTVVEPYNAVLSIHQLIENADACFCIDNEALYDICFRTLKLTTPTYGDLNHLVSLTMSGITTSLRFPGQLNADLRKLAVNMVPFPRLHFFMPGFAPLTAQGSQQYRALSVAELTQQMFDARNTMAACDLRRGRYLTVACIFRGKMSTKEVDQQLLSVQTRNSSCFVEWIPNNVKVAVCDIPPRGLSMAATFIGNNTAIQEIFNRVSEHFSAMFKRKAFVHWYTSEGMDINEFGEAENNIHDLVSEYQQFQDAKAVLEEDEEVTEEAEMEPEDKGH
SMILES,IC50 [1] [nM],inhibition (Tubulin beta-1 chain [2]) [%],IC50 (KB [3]) [nM],IC50 (KB [4]) [nM],minimal effective dose (Mus musculus) [mg/kg],Kd (Tubulin beta-1 chain [5]) [nM],IC50 (LOX IMVI) [nM],IC50 (NCI-H1299) [nM],IC50 (HCT-15) [nM]
CCC[C@H](NC(=O)[C@@H](NC)C(C)(C)c1ccccc1)C(=O)N(C)[C@H](/C=C(\C)C(=O)O)C(C)C,15,51,19,575,,,,,
C/C(=C\[C@H](C(C)C)N(C)C(=O)[C@@H](NC(=O)[C@H](C(C)(C)c1ccccc1)S(C)(=O)=O)C(C)(C)C)C(=O)O,1750,80,2110,> 3000,,,,,
C/C(=C\[C@H](C(C)C)N(C)C(=O)[C@@H](NC(=O)[C@@H](NCC(=O)O)C(C)(C)c1ccccc1)C(C)(C)C)C(=O)O,> 3000,35,> 3000,> 3000,,,,,
CCN(C(=O)[C@@H](NC(=O)[C@@H](NC)C(C)(C)c1ccccc1)C(C)(C)C)[C@H](/C=C(\C)C(=O)O)C(C)C,109,11,197,> 3000,,,,,
CCC(CC)(c1ccccc1)[C@H](NC)C(=O)N[C@H](C(=O)N(C)[C@H](/C=C(\C)C(=O)O)C(C)C)C(C)(C)C,8.5,86,18,479,,,,,
CN[C@H](C(=O)N[C@H](C(=O)N(C)[C@H](/C=C(\C)C(=O)O)C(C)C)C(C)(C)C)C(C)(C)C1CCCCC1,3.9,93,5.7,155,1,1200,,,
CCOC(=O)/C(C)=C/[C@H](C(C)C)N(C)C(=O)[C@@H](NC(=O)[C@@H](NC)C(C)(C)c1ccccc1)C(C)(C)C,34,97,499,1870,0.4,4000,13.9,100,575
CC[C@@H](C(=O)N[C@H](C(=O)N(C)[C@H](/C=C(\C)C(=O)O)C(C)C)C(C)(C)C)C(C)(C)c1ccccc1,912,54,1200,5250,,,,,
C/C(=C\[C@H](C(C)C)N(C)C(=O)[C@@H](NC(=O)[C@@H](O)C(C)(C)c1ccccc1)C(C)(C)C)C(=O)O,> 3000,21,> 3000,> 3000,,,,,
C/C(=C\[C@H](C(C)C)N(C)C(=O)[C@@H](NC(=O)[C@@H](N(C)C)C(C)(C)c1ccccc1)C(C)(C)C)C(=O)O,1.6,93,3.7,116,1,,,,
CN[C@H](C(=O)N[C@H](C(=O)N(C)[C@H](/C=C(\C)C(=O)O)C(C)C)C(C)(C)C)C(C)(C)c1ccc(-c2ccccc2)cc1,3.2,86,6.8,177,,,,,
CN[C@H](C(=O)N[C@H](C(=O)N(C)[C@H](/C=C(\C)C(=O)N1CCN(Cc2ccccc2)CC1)C(C)C)C(C)(C)C)C(C)(C)c1ccccc1,15,29,22,366,,,,,
CO[C@H](C(=O)N[C@H](C(=O)N(C)[C@H](/C=C(\C)C(=O)O)C(C)C)C(C)(C)C)C(C)(C)c1ccccc1,1420,54,1230,> 3000,,,,,
CS[C@@H](C(=O)N[C@H](C(=O)N(C)[C@H](/C=C(\C)C(=O)O)C(C)C)C(C)(C)C)C(C)(C)c1ccccc1,691,79,1150,> 6000,,,,,
CN[C@H](C(=O)N[C@H](C(=O)N(C)[C@H](/C=C(\C)C(=O)NO)C(C)C)C(C)(C)C)C(C)(C)c1ccccc1,39,75,227,> 3000,,,,,
CNCC(=O)N[C@H](C(=O)N[C@H](C(=O)N(C)[C@H](/C=C(\C)C(=O)O)C(C)C)C(C)(C)C)C(C)(C)c1ccccc1,1400,4,2120,> 3000,,,,,
CC[C@H](C(=O)N[C@H](C(=O)N(C)[C@H](/C=C(\C)C(=O)O)C(C)C)C(C)(C)C)C(C)(C)c1ccccc1,912,54,1200,5250,,,,,
